Test results taken from ChEMBL document CHEMBL5674868, “Cancer Cells Hijack PRC2 to Modify Multiple Cytokine Pathways” (PLoS One, 2015).
Active and inactive are the calls of the source. The calls are words filed in the database; no cut-off is given here.

What was measured:
Format in all cases: cell-based
[1] = target: Histone-lysine N-methyltransferase EZH2 (Homo sapiens) (UniProt Q15910); test: Inhibition of EZH2 in human MCF7 cells assessed as increase in IFN-gamma-induced SUZ12-repressed ISGs mRNA level after 6 hrs by RT-PCR analysis
Sequence of Histone-lysine N-methyltransferase EZH2 (Homo sapiens) (Q15910 whole entry, looked up): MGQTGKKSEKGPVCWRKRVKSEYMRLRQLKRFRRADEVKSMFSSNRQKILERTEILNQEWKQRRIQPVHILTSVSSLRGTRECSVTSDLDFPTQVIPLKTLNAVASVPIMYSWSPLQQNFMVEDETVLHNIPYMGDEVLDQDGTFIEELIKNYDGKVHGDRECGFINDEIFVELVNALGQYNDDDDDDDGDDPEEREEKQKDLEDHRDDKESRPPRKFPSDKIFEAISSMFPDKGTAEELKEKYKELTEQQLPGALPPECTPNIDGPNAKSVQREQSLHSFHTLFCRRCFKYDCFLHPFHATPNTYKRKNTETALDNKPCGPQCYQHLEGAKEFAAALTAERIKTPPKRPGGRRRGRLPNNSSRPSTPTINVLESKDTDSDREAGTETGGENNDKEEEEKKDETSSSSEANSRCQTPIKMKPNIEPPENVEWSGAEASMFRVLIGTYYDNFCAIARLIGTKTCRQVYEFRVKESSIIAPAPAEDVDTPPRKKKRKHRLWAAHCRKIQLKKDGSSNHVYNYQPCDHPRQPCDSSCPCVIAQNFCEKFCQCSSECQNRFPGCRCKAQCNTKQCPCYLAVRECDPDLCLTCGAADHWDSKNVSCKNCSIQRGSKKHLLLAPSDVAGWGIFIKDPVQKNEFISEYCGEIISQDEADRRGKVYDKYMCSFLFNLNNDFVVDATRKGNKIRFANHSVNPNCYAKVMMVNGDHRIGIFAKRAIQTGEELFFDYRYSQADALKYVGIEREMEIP
Method in brief: (§1)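 Cells pretreated for two 4-day cycles with 2 µM GSK343 or UNC1999, then left unstimulated or given human IFNγ for 6 h. RNA reverse-transcribed and measured by quantitative PCR, normalized to β-actin. Three biological replicates per treatment group.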

[2] = target: Histone-lysine N-methyltransferase EZH2 (Homo sapiens) (UniProt Q15910); test: Inhibition of EZH2 in human A549 cells assessed as increase in LPS-induced PDGFA level for 24 hrs by multiplexing laser bead assay
Method in brief: (§2)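 A549 cells were pretreated with vehicle or UNC1999 over two four-day cycles at 2 μM. They were seeded at 3×10^4/well, rested for 4 h, then exposed for 24 h to no stimulus, 5 μg/ml E. coli LPS or 10 U/ml TNFα. Secreted cytokines in the supernatants were quantified by a 41-plex laser bead assay.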

[3] = target: Histone-lysine N-methyltransferase EZH2 (Homo sapiens) (UniProt Q15910); test: Inhibition of EZH2 in human HeLa cells assessed as effect on HPRT mRNA level after 6 hrs by RT-PCR analysis in presence of IFN-gamma
Method in brief: (§3)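 Cells were treated for two four-day cycles with 2 μM GSK343 or UNC1999, then left untreated or stimulated with human IFNγ for 6 h. mRNA was measured by reverse transcription quantitative PCR and normalized to β-actin. Three biological replicates were run per treatment group.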

[4] = target: Histone-lysine N-methyltransferase EZH2 (Homo sapiens) (UniProt Q15910); test: Inhibition of EZH2 in human A549 cells assessed as increase in TNF-alpha-induced TGFA level for 24 hrs by multiplexing laser bead assay; method in brief: as §2
[5] = target: Histone-lysine N-methyltransferase EZH2 (Homo sapiens) (UniProt Q15910); test: Inhibition of EZH2 in human MCF7 cells assessed as effect on IRF1 mRNA level after 6 hrs by RT-PCR analysis in presence of IFN-gamma; method in brief: as §1
[6] = target: Histone-lysine N-methyltransferase EZH2 (Homo sapiens) (UniProt Q15910); test: Inhibition of EZH2 in human A549 cells assessed as increase in TNF-alpha-induced PDGFA level for 24 hrs by multiplexing laser bead assay; method in brief: as §2
[7] = target: Histone-lysine N-methyltransferase EZH2 (Homo sapiens) (UniProt Q15910); test: Inhibition of EZH2 in human ASPC1 cells assessed as effect on HPRT mRNA level after 6 hrs by RT-PCR analysis; method in brief: as §3
[8] = target: Histone-lysine N-methyltransferase EZH2 (Homo sapiens) (UniProt Q15910); test: Inhibition of EZH2 in human ASPC1 cells assessed as effect on PITX2 mRNA level after 6 hrs by RT-PCR analysis; method in brief: as §3
[9] = target: Histone-lysine N-methyltransferase EZH2 (Homo sapiens) (UniProt Q15910); test: Inhibition of EZH2 in human A549 cells assessed as effect on HPRT mRNA level after 6 hrs by RT-PCR analysis in presence of IFN-gamma; method in brief: as §3
[10] = target: Histone-lysine N-methyltransferase EZH2 (Homo sapiens) (UniProt Q15910); test: Inhibition of EZH2 in human MCF7 cells assessed as effect on PITX2 mRNA level after 6 hrs by RT-PCR analysis in presence of IFN-gamma; method in brief: as §1
[11] = target: Histone-lysine N-methyltransferase EZH2 (Homo sapiens) (UniProt Q15910); test: Inhibition of EZH2 in human A549 cells assessed as increase in LPS-induced TGF-A level for 24 hrs by multiplexing laser bead assay; method in brief: as §2
[12] = target: Histone-lysine N-methyltransferase EZH2 (Homo sapiens) (UniProt Q15910); test: Inhibition of EZH2 in human A549 cells assessed as effect on IRF1 mRNA level after 6 hrs by RT-PCR analysis; method in brief: as §3
[13] = target: Histone-lysine N-methyltransferase EZH2 (Homo sapiens) (UniProt Q15910); test: Inhibition of EZH2 in human AsPC1 cells assessed as decrease in H3K27me3 levels at 2 uM after 6 hrs by Western blot analysis
[14] = target: Histone-lysine N-methyltransferase EZH2 (Homo sapiens) (UniProt Q15910); test: Inhibition of EZH2 in human A549 cells assessed as increase in IFN-gamma-induced SUZ12-repressed ISGs mRNA level after 6 hrs by RT-PCR analysis; method in brief: as §3
[15] = target: Histone-lysine N-methyltransferase EZH2 (Homo sapiens) (UniProt Q15910); test: Inhibition of EZH2 in human A549 cells assessed as increase in TNF-alpha-induced VEGFA level for 24 hrs by multiplexing laser bead assay; method in brief: as §2
[16] = target: Histone-lysine N-methyltransferase EZH2 (Homo sapiens) (UniProt Q15910); test: Inhibition of EZH2 in human A549 cells assessed as increase in TNF-alpha-induced CCL-5 level for 24 hrs by multiplexing laser bead assay; method in brief: as §2
[17] = target: Histone-lysine N-methyltransferase EZH2 (Homo sapiens) (UniProt Q15910); test: Inhibition of EZH2 in human HeLa cells assessed as effect on IRF1 mRNA level after 6 hrs by RT-PCR analysis; method in brief: as §3
[18] = target: Histone-lysine N-methyltransferase EZH2 (Homo sapiens) (UniProt Q15910); test: Inhibition of EZH2 in human A549 cells assessed as increase in LPS-induced VEGF-A level for 24 hrs by multiplexing laser bead assay; method in brief: as §2
[19] = target: Histone-lysine N-methyltransferase EZH2 (Homo sapiens) (UniProt Q15910); test: Inhibition of EZH2 in human ASPC1 cells assessed as effect on HPRT mRNA level after 6 hrs by RT-PCR analysis in presence of IFN-gamma; method in brief: as §3
[20] = target: Histone-lysine N-methyltransferase EZH2 (Homo sapiens) (UniProt Q15910); test: Inhibition of EZH2 in human A549 cells assessed as increase in TNF-alpha-induced CXCL-1 level for 24 hrs by multiplexing laser bead assay; method in brief: as §2
[21] = target: Histone-lysine N-methyltransferase EZH2 (Homo sapiens) (UniProt Q15910); test: Inhibition of EZH2 in human A549 cells assessed as increase in IL-1beta-induced IL-6 level for 24 hrs by ELISA
Method in brief: (§4)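 A549 cells were pretreated for two four-day cycles with 2 μM UNC1999 or with DMSO. They were seeded at 3×10^4/well, allowed to settle for 4 h, then given the indicated concentrations of IFNγ, IL1β, LPS or TNFα for 24 h. Secreted IL6, IL8 or CXCL10 in the supernatant was measured by ELISA in duplicate. n = 3; ANOVA followed by Fisher test.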

[22] = target: Histone-lysine N-methyltransferase EZH2 (Homo sapiens) (UniProt Q15910); test: Inhibition of EZH2 in human A549 cells assessed as decrease in H3K27me3 levels at 2 uM after 6 hrs by Western blot analysis
[23] = target: Histone-lysine N-methyltransferase EZH2 (Homo sapiens) (UniProt Q15910); test: Inhibition of EZH2 in human MCF7 cells assessed as effect on HPRT mRNA level after 6 hrs by RT-PCR analysis in presence of IFN-gamma; method in brief: as §3
[24] = target: Histone-lysine N-methyltransferase EZH2 (Homo sapiens) (UniProt Q15910); test: Inhibition of EZH2 in human A549 cells assessed as increase in TNFalpha-induced CXCL10 level for 24 hrs by ELISA; method in brief: as §4
[25] = target: Histone-lysine N-methyltransferase EZH2 (Homo sapiens) (UniProt Q15910); test: Inhibition of EZH2 in human ASPC1 cells assessed as effect on IRF1 mRNA level after 6 hrs by RT-PCR analysis; method in brief: as §3
[26] = target: Histone-lysine N-methyltransferase EZH2 (Homo sapiens) (UniProt Q15910); test: Inhibition of EZH2 in human HeLa cells assessed as effect on PITX2 mRNA level after 6 hrs by RT-PCR analysis in presence of IFN-gamma; method in brief: as §3
[27] = target: Histone-lysine N-methyltransferase EZH2 (Homo sapiens) (UniProt Q15910); test: Inhibition of EZH2 in human A549 cells assessed as increase in LPS-induced CSF-3 level for 24 hrs by multiplexing laser bead assay; method in brief: as §2

inhibition [1]: Active
inhibition [2]: Active
inhibition [3]: inactive
inhibition [4]: Active
inhibition [5]: inactive
inhibition [6]: Active
inhibition [7]: inactive
inhibition [8]: inactive
inhibition [9]: inactive
inhibition [10]: inactive
inhibition [11]: Active
inhibition [12]: inactive
inhibition [13]: Active
inhibition [14]: Active
inhibition [15]: Active
inhibition [16]: Active
inhibition [17]: inactive
inhibition [18]: Active
inhibition [19]: inactive
inhibition [20]: Active
inhibition [21]: Active
inhibition [22]: Active
inhibition [23]: inactive
inhibition [24]: Active
inhibition [25]: inactive
inhibition [26]: inactive
inhibition [27]: Active
SMILES: CCCc1cc(C)[nH]c(=O)c1CNC(=O)c1cc(-c2ccc(N3CCN(C(C)C)CC3)nc2)cc2c1cnn2C(C)C
